Values after ≈ are worked out from the molar mass of the structure shown. Where only a bound is given, the exact number is not on record here.

For four molecules, MIC results are on record in ChEMBL document CHEMBL1255375, “Mutational events in cefotaximase extended-spectrum beta-lactamases of the CTX-M-1 cluster involved in ceftazidime resistance” (2008).

The test system of assay [1] is Escherichia coli. Kind of assay: Antimicrobial activity against beta lactamase CTX-M-10 producing Escherichia coli GB20 by broth microdilution method. Type of assay: functional.
The subject of assay [2] is Escherichia coli. Kind of assay: Antimicrobial activity against Escherichia coli GB20 harboring P167S mutation in beta lactamase CTX-M-10 by broth microdilution method. Type of assay: functional.
Assay [3] has as its system Escherichia coli. Kind of assay: Antimicrobial activity against Escherichia coli GB20 harboring D240G mutation in beta lactamase CTX-M-10 by broth microdilution method. The assay is classed as functional.
For assay [4], the system named is Escherichia coli. Kind of assay: Antimicrobial activity against Escherichia coli GB20 harboring V27A, Q38R mutations in beta lactamase CTX-3 by broth microdilution method. Type of assay: functional.
Assay [5] relates to Escherichia coli. Kind of assay: Antimicrobial activity against Escherichia coli GB20 harboring V27A, Q38R, P167S mutation in beta lactamase CTX-M-3 by broth microdilution method. Type of assay: functional.
Assay [6] deals with Escherichia coli. Kind of assay: Antimicrobial activity against Escherichia coli GB20 harboring V27A, Q38R, A77V, P167S mutation in beta lactamase CTX-M-3 by broth microdilution method. The assay is classed as functional.
Assay [7] deals with Escherichia coli. Kind of assay: Antimicrobial activity against Escherichia coli GB20 harboring V27A, Q38R, A77V, N114D, A140S, D288N mutations in beta lactamase CTX-M-1 by broth microdilution method. Type of assay: functional.
Assay [8] relates to Escherichia coli. Kind of assay: Antimicrobial activity against Escherichia coli GB20 harboring V27A, Q38R, A77V, N114D, A140S, P167S, D288N mutations in beta lactamase CTX-M-1 by broth microdilution method. The assay is classed as functional.
For assay [9], the system named is Escherichia coli. Kind of assay: Antimicrobial activity against Escherichia coli GB20 harboring V27A, Q38R, A77V, N114D, A140S, P167T, D288N mutations in beta lactamase CTX-M-1 by broth microdilution method. The assay is classed as functional.
The subject of assay [10] is Escherichia coli. Kind of assay: Antimicrobial activity against Escherichia coli MI1443 harboring V27A, Q38R, D240G mutations in beta lactamase CTX-M-15 by broth microdilution method. Type of assay: functional.
Assay [11] concerns Escherichia coli. Kind of assay: Antimicrobial activity against Escherichia coli MI1443 harboring V27A, Q38R, A77V, N114D, A140S, D240G, D288N mutations in beta lactamase CTX-M-32 by broth microdilution method. The assay is classed as functional.
For assay [12], the system named is Escherichia coli. Kind of assay: Antimicrobial activity against Escherichia coli MI1443 harboring A77V mutation in beta lactamase CTX-M-10 by E-test. Type of assay: functional. In short, it runs like this:
(§1)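 MICs by E-test. Host is E. coli MI1443 carrying an artificial blaCTX-M derivative made by PCR and cloned into pBGS18- (EcoRI/PstI). Transformants were selected on kanamycin 50 µg/ml and the mutation was confirmed by sequencing. Agents tested: cefotaxime, ceftazidime, cefepime, cefuroxime and amoxicillin-clavulanate.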

For assay [13], the system named is Escherichia coli. Kind of assay: Antimicrobial activity against Escherichia coli MI1443 harboring A77V and P167S mutations in beta lactamase CTX-M-10 by E-test. The assay is classed as functional. In short, it runs like this: (§2)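 E-test MICs on E. coli MI1443 carrying artificial blaCTX-M derivatives. Each gene was cloned into pBGS18– at EcoRI/PstI, transformed into MI1443, selected with kanamycin 50 µg/ml, and sequenced to confirm the mutation. Agents: cefotaxime, ceftazidime, cefepime, cefuroxime, amoxicillin-clavulanate.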

In assay [14] the test system is Escherichia coli. Kind of assay: Antimicrobial activity against Escherichia coli MI1443 harboring A77V and D240G mutations in beta lactamase CTX-M-10 by E-test. Type of assay: functional. In a few lines:
as §2

Assay [15] concerns Escherichia coli. Kind of assay: Antimicrobial activity against Escherichia coli MI1443 harboring N106S mutation in beta lactamase CTX-M-10 by E-test. The assay is classed as functional. In a few lines: as §2
The test system of assay [16] is Escherichia coli. Kind of assay: Antimicrobial activity against Escherichia coli MI1443 harboring N106S and P167S mutations in beta lactamase CTX-M-10 by E-test. The assay is classed as functional. In short, it runs like this: as §2
The subject of assay [17] is Escherichia coli. Kind of assay: Antimicrobial activity against Escherichia coli MI1443 harboring N106S and D240G mutations in beta lactamase CTX-M-10 by E-test. The assay is classed as functional. In short, it runs like this:
as §2

In assay [18] the test system is Escherichia coli. Kind of assay: Antimicrobial activity against Escherichia coli MI1443 harboring P167S and D240G mutations in beta lactamase CTX-M-10 by E-test. The assay is classed as functional. In short, it runs like this: as §1
For assay [19], the system named is Escherichia coli. Kind of assay: Antimicrobial activity against Escherichia coli MI1443 harboring V27A and Q38R mutations in beta lactamase CTX-M-10 by E-test. Type of assay: functional. In short, it runs like this:
as §2

Assay [20] relates to Escherichia coli. Kind of assay: Antimicrobial activity against Escherichia coli MI1443 harboring V27A, Q38R, A77V mutations in beta lactamase CTX-M-3 by E-test. Type of assay: functional. In short, it runs like this: as §1
Assay [21] concerns Escherichia coli. Kind of assay: Antimicrobial activity against Escherichia coli MI1443 harboring V27A, Q38R, A77V and D240G mutations in beta lactamase CTX-M-3 by E-test. Type of assay: functional. In a few lines:
as §2

Assay [22] concerns Escherichia coli. Kind of assay: Antimicrobial activity against Escherichia coli MI1443 harboring V27A, Q38R, N106S mutations in beta lactamase CTX-M-3 by E-test. Type of assay: functional. In a few lines:
as §1

Assay [23] relates to Escherichia coli. Kind of assay: Antimicrobial activity against Escherichia coli MI1443 harboring V27A, Q38R, N106S and P167S mutations in beta lactamase CTX-M-3 by E-test. The assay is classed as functional. In a few lines: as §1
Assay [24] deals with Escherichia coli. Kind of assay: Antimicrobial activity against Escherichia coli MI1443 harboring V27A, Q38R, N106S and D240G mutations in beta lactamase CTX-M-3 by E-test. The assay is classed as functional. In short, it runs like this:
as §2

Assay [25] relates to Escherichia coli. Kind of assay: Antimicrobial activity against Escherichia coli MI1443 harboring V27A, Q38R, P167S and D240G mutations in beta lactamase CTX-M-3 by E-test. The assay is classed as functional. In a few lines: as §1
In assay [26] the test system is Escherichia coli. Kind of assay: Antimicrobial activity against beta lactamase CTX-M-10 producing Escherichia coli MI1443 by broth microdilution.

Consider `CO/N=C(\C(=O)N[C@@H]1C(=O)N2C(C(=O)[O-])=C(C[N+]3(C)CCCC3)CS[C@H]12)c1csc(N)n1` [CEFEPIME], for which the MIC against Escherichia coli [1] was found to be 32 µg/mL (≈ 66.6 µM); against Escherichia coli [2] it was 1 µg/mL (≈ 2.08 µM); against Escherichia coli [3], 4 µg/mL (≈ 8.32 µM); against Escherichia coli [4] it was 32 µg/mL (≈ 66.6 µM); against Escherichia coli [5], 0.5 µg/mL (≈ 1.04 µM); in the assay on Escherichia coli [6], 0.25 µg/mL (≈ 0.52 µM). Besides, the MIC stood at 128 µg/mL (≈ 266 µM) with Escherichia coli [7]; 4 µg/mL (≈ 8.32 µM) in the assay with Escherichia coli [8]; 4 µg/mL (≈ 8.32 µM) in the assay with Escherichia coli [9]; 1 µg/mL (≈ 2.08 µM) in the assay on Escherichia coli [10]; 4 µg/mL (≈ 8.32 µM) against Escherichia coli [11]; 128 µg/mL (≈ 266 µM) in the assay with Escherichia coli [12]. For the same molecule, the MIC is 1 µg/mL (≈ 2.08 µM) in the assay with Escherichia coli [13]; 32 µg/mL (≈ 66.6 µM) against Escherichia coli [14]; 1 µg/mL (≈ 2.08 µM) in the assay on Escherichia coli [15]; 1 µg/mL (≈ 2.08 µM) in the assay on Escherichia coli [16]; 4 µg/mL (≈ 8.32 µM) in the assay on Escherichia coli [17]; less than 0.25 µg/mL in the assay on Escherichia coli [18]. The MIC with Escherichia coli [19] worked out at 32 µg/mL (≈ 66.6 µM); against Escherichia coli [20] it was 1.5 µg/mL (≈ 3.12 µM); against Escherichia coli [21], 4 µg/mL (≈ 8.32 µM); against Escherichia coli [22], 1.5 µg/mL (≈ 3.12 µM); against Escherichia coli [23] it was 1.5 µg/mL (≈ 3.12 µM); against Escherichia coli [24], 8 µg/mL (≈ 16.6 µM). For the same molecule, the MIC against Escherichia coli [25] amounted to 0.5 µg/mL (≈ 1.04 µM); against Escherichia coli [26], 32 µg/mL (≈ 66.6 µM).
For `CO/N=C(\C(=O)N[C@@H]1C(=O)N2C(C(=O)O)=C(COC(C)=O)CS[C@H]12)c1csc(N)n1` [CEFOTAXIME], the MIC against Escherichia coli [1] is 256 µg/mL (≈ 562 µM); in the assay with Escherichia coli [2], 1 µg/mL (≈ 2.2 µM); in the assay with Escherichia coli [3], not below 256 µg/mL; with Escherichia coli [4] it was 256 µg/mL (≈ 562 µM); in the assay with Escherichia coli [5] it was 1 µg/mL (≈ 2.2 µM); with Escherichia coli [6] it was 4 µg/mL (≈ 8.78 µM). In addition, the MIC against Escherichia coli [7] is not below 256 µg/mL; against Escherichia coli [8] it was 16 µg/mL (≈ 35.1 µM); against Escherichia coli [9], 16 µg/mL (≈ 35.1 µM); against Escherichia coli [10], 128 µg/mL (≈ 281 µM); in the assay with Escherichia coli [11], 256 µg/mL (≈ 562 µM); with Escherichia coli [12], not below 256 µg/mL. Also, the MIC in the assay with Escherichia coli [13] is 4 µg/mL (≈ 8.78 µM); with Escherichia coli [14], not below 256 µg/mL; in the assay with Escherichia coli [15] it was 2 µg/mL (≈ 4.39 µM); with Escherichia coli [16], 2 µg/mL (≈ 4.39 µM); with Escherichia coli [17] it was 64 µg/mL (≈ 141 µM); in the assay on Escherichia coli [18] it was 4 µg/mL (≈ 8.78 µM). Besides, the minimum inhibitory concentration (MIC) against Escherichia coli [19] is 256 µg/mL (≈ 562 µM); with Escherichia coli [20] it was 128 µg/mL (≈ 281 µM); against Escherichia coli [21], not below 256 µg/mL; in the assay with Escherichia coli [22], 3 µg/mL (≈ 6.59 µM); against Escherichia coli [23] it was 3 µg/mL (≈ 6.59 µM); with Escherichia coli [24], not below 256 µg/mL. Also, the figures for the MIC in the assay on Escherichia coli [25] and in the assay with Escherichia coli [26] were 1.5 µg/mL (≈ 3.29 µM) and 256 µg/mL (≈ 562 µM), respectively.
In the case of `CC(C)(O/N=C(\C(=O)N[C@@H]1C(=O)N2C(C(=O)[O-])=C(C[n+]3ccccc3)CS[C@H]12)c1csc(N)n1)C(=O)O` [CEFTAZIDIME], the MIC against Escherichia coli [1] turned out to be 1 µg/mL (≈ 1.83 µM); in the assay with Escherichia coli [2], 32 µg/mL (≈ 58.5 µM); against Escherichia coli [3], 16 µg/mL (≈ 29.3 µM); in the assay with Escherichia coli [4], 1 µg/mL (≈ 1.83 µM); in the assay on Escherichia coli [5], 32 µg/mL (≈ 58.5 µM); against Escherichia coli [6] it was 32 µg/mL (≈ 58.5 µM). Also, the MIC was 4 µg/mL (≈ 7.32 µM) with Escherichia coli [7]; 256 µg/mL (≈ 468 µM) against Escherichia coli [8]; 256 µg/mL (≈ 468 µM) in the assay with Escherichia coli [9]; 2 µg/mL (≈ 3.66 µM) against Escherichia coli [10]; 2 µg/mL (≈ 3.66 µM) against Escherichia coli [11]; 8 µg/mL (≈ 14.6 µM) against Escherichia coli [12]. The MIC was 64 µg/mL (≈ 117 µM) in the assay with Escherichia coli [13]; 8 µg/mL (≈ 14.6 µM) in the assay with Escherichia coli [14]; 0.5 µg/mL (≈ 0.915 µM) against Escherichia coli [15]; 16 µg/mL (≈ 29.3 µM) against Escherichia coli [16]; 2 µg/mL (≈ 3.66 µM) with Escherichia coli [17]; 4 µg/mL (≈ 7.32 µM) in the assay with Escherichia coli [18]. Also, the MIC is 1 µg/mL (≈ 1.83 µM) in the assay on Escherichia coli [19]; 1 µg/mL (≈ 1.83 µM) in the assay on Escherichia coli [20]; 2 µg/mL (≈ 3.66 µM) against Escherichia coli [21]; 0.5 µg/mL (≈ 0.915 µM) with Escherichia coli [22]; 32 µg/mL (≈ 58.5 µM) against Escherichia coli [23]; 2 µg/mL (≈ 3.66 µM) against Escherichia coli [24]. The MIC worked out at 8 µg/mL (≈ 14.6 µM) against Escherichia coli [25] and 1 µg/mL (≈ 1.83 µM) against Escherichia coli [26].
Take `CO/N=C(\C(=O)N[C@@H]1C(=O)N2C(C(=O)O)=C(COC(N)=O)CS[C@H]12)c1ccco1` [CEFUROXIME]: the MIC with Escherichia coli [1] was not below 256 µg/mL; against Escherichia coli [2] it was 32 µg/mL (≈ 75.4 µM); in the assay with Escherichia coli [5], 128 µg/mL (≈ 302 µM); against Escherichia coli [6] it was 64 µg/mL (≈ 151 µM); with Escherichia coli [13], 64 µg/mL (≈ 151 µM); with Escherichia coli [26] it was not below 256 µg/mL.
